Assay results published in PMC5651997 (Chemosphere, 2017).

Key:
D. magna [1] = test: 48 h acute toxicity test, single chemicals; assay type: in vivo, Daphnia magna; settings: for LC50: read-out: LC50 (μM)(95% CI)
detoxification genes = test: RNA sequencing, differential gene expression after atrazine exposure; assay type: in vivo, Daphnia magna; settings: 40 μM atrazine, 96 h
[2] = test system: detoxification and sphingolipid homeostasis genes; test: qPCR confirmation of differential gene expression; assay type: in vivo, Daphnia magna; settings: 20 or 40 μM atrazine, 96 h, at least one of the concentrations
In short: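 RNA stabilised and stored at −80°C; 2 μg reverse-transcribed with MMLV. SYBR Green qPCR; efficiency from a 1:1–1:1024 dilution series of pooled untreated and treated samples; triplicate 1:15-diluted samples quantified.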

Daphnia HR96 = settings: ref Karimullina et al., 2012; cited from earlier work
D. magna [3] = assay type: in vivo, Daphnia magna; settings: neonates, 48 h, 40 μM atrazine
[4] = 48 h acute toxicity test, single chemicals; assay type: in vivo, Daphnia magna; settings: Daphnia magna, in vivo, LC50 (μM)(95% CI)
[5] = neonates (<24 h old), 48 h, chemical individually, (95% CI)
[6] = neonates (<24 h old), 48 h, chemical individually

CC(C)(c1ccc(O)cc1)c1ccc(O)cc1 [BPA, bisphenol A]
Hillslope (D. magna [1]; [5]): −6.891 (−10.34 to −3.438)

CCNc1nc(Cl)nc(NC(C)C)n1 [atrazine]
logFC, GST 1 (detoxification genes; glutathione metabolism pathway): 1.33 | logFC, aminopeptidase (detoxification genes; glutathione metabolism pathway): 1.13 | number of significantly down-regulated genes (detoxification genes; of 26,646 genes identified): 441 | number of significantly up-regulated genes (detoxification genes; of 26,646 genes identified): 675 | expression of two GSTs, cyp370a9, ADH-A and two sphingomyelinases by qPCR [2]: significantly up-regulated | potency for activating Daphnia HR96 (Daphnia HR96): greatest potency

CCOP(=S)(OCC)Oc1nc(Cl)c(Cl)cc1Cl [chlorpyrifos]
Hillslope (D. magna [1]; [5]): −2.498 (−3.795 to −1.496)

O=S1OCC2C(CO1)C1(Cl)C(Cl)=C(Cl)C2(Cl)C1(Cl)Cl (centres unmarked) [endosulfan]
drop of LC50 in atrazine-containing binary mixture vs chemical alone (D. magna [3]): 60% | Hillslope (D. magna [1]; [5]): −8.310 (−10.52 to −6.098)

CCCCCCCCCc1ccc(O)cc1 [p-nonylphenol]
drop of LC50 in atrazine-containing binary mixture vs chemical alone (D. magna [3]): 25% | LC50 [4]: 1.94 µM | Hillslope (D. magna [1]; Daphnia magna, in vivo): −5.895 (−8.000 to −3.790)

CCOP(=S)(OCC)Oc1ccc([N+](=O)[O-])cc1 [parathion]
Hillslope (D. magna [1]; [5]): −4.831 (−8.368 to −1.294) | LC50 (D. magna [1]; [6]): 0.0122 µM

Oc1cc(Cl)ccc1Oc1ccc(Cl)cc1Cl [triclosan]
Hillslope (D. magna [1]; [5]): −4.365 (−6.091 to −3.083) | LC50 (D. magna [1]; [6]): 1.08 µM
